How the values were obtained:
Assay type in all cases: functional
OVCAR-4 = assay: Antiproliferative activity against human OVCAR4 cells after 48 hrs by sulforhodamine B assay; settings: OVCAR-4, 48 h
Procedure, shortened: (§1)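 Cells grown in RPMI 1640 with 5% FBS and 2 mM L-glutamine, plated at 5000–40,000 cells/well and preincubated 24 h at 37 °C, 5% CO2. Five drug concentrations (10-fold or ½-log dilutions from DMSO stocks) applied for 48 h. TCA-fixed (final 10% adherent, 16% suspension), SRB-stained, A515 read. Growth versus time-zero and control wells gave GI50, TGI, LC50.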

786-0 = assay: Antiproliferative activity against human 786-0 cells after 48 hrs by sulforhodamine B assay; settings: 786-0, 48 h; procedure, shortened: as §1
SW-620 = assay: Antiproliferative activity against human SW620 cells after 48 hrs by sulforhodamine B assay; settings: SW-620, 48 h
Procedure, shortened: (§2)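 Cells in RPMI 1640 with 5% FBS and 2 mM L-glutamine were seeded at 5000–40,000/well according to doubling time and preincubated 24 h at 37 °C in 5% CO2. Time-zero plates were TCA-fixed when drug was added. Five 10-fold or ½-log dilutions from DMSO stocks were added for 48 h. After SRB staining, A515 was read and GI50 derived from [(Ti−Tz)/(C−Tz)]×100 = 50.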

[1] = Antiproliferative activity against human HCC2998 cells after 48 hrs by sulforhodamine B assay; settings: HCC 2998, 48 h; procedure, shortened: as §1
A498 = assay: Antiproliferative activity against human A498 cells after 48 hrs by sulforhodamine B assay; settings: A498, 48 h; procedure, shortened: as §1
MDA-MB-231 = assay: Antiproliferative activity against human MDA-MB-231 cells after 48 hrs by sulforhodamine B assay; settings: MDA-MB-231, 48 h; procedure, shortened: as §1
SNB-75 = assay: Antiproliferative activity against human SNB75 cells after 48 hrs by sulforhodamine B assay; settings: SNB-75, 48 h; procedure, shortened: as §2
MDA-MB-468 = assay: Antiproliferative activity against human MDA-MB-468 cells after 48 hrs by sulforhodamine B assay; settings: MDA-MB-468, 48 h; procedure, shortened: as §1
CAKI-1 = assay: Antiproliferative activity against human CAKI-1 cells after 48 hrs by sulforhodamine B assay; settings: CAKI-1, 48 h; procedure, shortened: as §1
[2] = Antiproliferative activity against human EKVX cells after 48 hrs by sulforhodamine B assay; procedure, shortened: as §1
RXF 393 = assay: Antiproliferative activity against human RXF393 cells after 48 hrs by sulforhodamine B assay; settings: RXF 393, 48 h; procedure, shortened: as §1
MCF7 = assay: Antiproliferative activity against human MCF7 cells after 48 hrs by sulforhodamine B assay; settings: MCF7, 48 h; procedure, shortened: as §1
K562 = assay: Antiproliferative activity against human K562 cells after 48 hrs by sulforhodamine B assay; settings: K562, 48 h; procedure, shortened: as §1
A549 = assay: Antiproliferative activity against human A549 cells after 48 hrs by sulforhodamine B assay; settings: A549, 48 h; procedure, shortened: as §1
HCT-15 = assay: Antiproliferative activity against human HCT15 cells after 48 hrs by sulforhodamine B assay; settings: HCT-15, 48 h; procedure, shortened: as §1
T47D = assay: Antiproliferative activity against human T47D cells after 48 hrs by sulforhodamine B assay; procedure, shortened: as §2
OVCAR-5 = assay: Antiproliferative activity against human OVCAR5 cells after 48 hrs by sulforhodamine B assay; settings: OVCAR-5, 48 h; procedure, shortened: as §1
TK-10 = assay: Antiproliferative activity against human TK10 cells after 48 hrs by sulforhodamine B assay; settings: TK-10, 48 h; procedure, shortened: as §2
PC-3 = assay: Antiproliferative activity against human PC3 cells after 48 hrs by sulforhodamine B assay; settings: PC-3, 48 h; procedure, shortened: as §1
COLO 205 = assay: Antiproliferative activity against human COLO205 cells after 48 hrs by sulforhodamine B assay; settings: COLO 205, 48 h; procedure, shortened: as §1
[3] = Antiproliferative activity against human Hs 578T cells after 48 hrs by sulforhodamine B assay; procedure, shortened: as §1
OVCAR-8 = assay: Antiproliferative activity against human OVCAR8 cells after 48 hrs by sulforhodamine B assay; settings: OVCAR-8, 48 h; procedure, shortened: as §1
UACC-62 = assay: Antiproliferative activity against human UACC62 cells after 48 hrs by sulforhodamine B assay; settings: UACC-62, 48 h; procedure, shortened: as §2
HOP-62 = assay: Antiproliferative activity against human HOP62 cells after 48 hrs by sulforhodamine B assay; settings: HOP-62, 48 h; procedure, shortened: as §1
HOP-92 = assay: Antiproliferative activity against human HOP92 cells after 48 hrs by sulforhodamine B assay; settings: HOP-92, 48 h; procedure, shortened: as §1
SK-OV-3 = assay: Antiproliferative activity against human SKOV3 cells after 48 hrs by sulforhodamine B assay; settings: SK-OV-3, 48 h; procedure, shortened: as §1
SF-268 = assay: Antiproliferative activity against human SF268 cells after 48 hrs by sulforhodamine B assay; settings: SF-268, 48 h; procedure, shortened: as §1
SF-539 = assay: Antiproliferative activity against human SF539 cells after 48 hrs by sulforhodamine B assay; settings: SF-539, 48 h; procedure, shortened: as §1
RPMI-8226 = assay: Antiproliferative activity against human RPMI8226 cells after 48 hrs by sulforhodamine B assay; settings: RPMI-8226, 48 h, read-out: pLC50 (the source's name) (converted); procedure, shortened: as §1
[4] = read-out: pLC50 (the source's name) (converted)

O=C(CCCn1c(=O)c2sc3ccccc3c2n2nnc(-c3ccccc3)c12)NCCc1c[nH]cn1
GI50 (OVCAR-4): 1.74 µM | TGI (OVCAR-4; read-out: pTGI (converted)): 3.8 µM | GI50 (786-0): 1.58 µM | TGI (786-0; read-out: pTGI (converted)): 3.55 µM | GI50 (SW-620): 0.407 µM | GI50 [1]: 1.78 µM | LC50 [1]: 9.77 µM | TGI ([1]; read-out: pTGI (converted)): 4.17 µM | GI50 (A498): 1.55 µM | LC50 (A498): 5.75 µM | TGI (A498; read-out: pTGI (converted)): 3.02 µM | GI50 (MDA-MB-231): 1.91 µM | LC50 (MDA-MB-231): 6.76 µM | TGI (MDA-MB-231; read-out: pTGI (converted)): 3.63 µM | GI50 (SNB-75): 1.86 µM | LC50 (concentration killing 50% of starting cells) (SNB-75): 8.71 µM | TGI (SNB-75; read-out: pTGI (converted)): 4.07 µM | GI50 (MDA-MB-468): 1.7 µM | LC50 (MDA-MB-468): 7.94 µM | TGI (MDA-MB-468; read-out: pTGI (converted)): 3.72 µM | GI50 (CAKI-1): 0.182 µM | CC50 (CAKI-1; [4]): 4.47 µM | TGI (CAKI-1; read-out: pTGI (converted)): 1.7 µM | GI50 [2]: 2.69 µM | LC50 [2]: > 100 µM | TGI ([2]; read-out: pTGI (converted)): 8.71 µM | GI50 (RXF 393): 2.51 µM | LC50 (RXF 393): > 100 µM | TGI (RXF 393; read-out: pTGI (converted)): 5.01 µM | GI50 (MCF7): 1.45 µM | LC50 (MCF7): 6.46 µM | TGI (MCF7; read-out: pTGI (converted)): 3.09 µM | GI50 (K562): 0.437 µM | GI50 (A549): 2.09 µM | TGI (A549; read-out: pTGI (converted)): 4.57 µM | GI50 (HCT-15): 1.26 µM | LC50 (HCT-15): 5.01 µM | TGI (HCT-15; read-out: pTGI (converted)): 2.51 µM | GI50 (T47D): 1.41 µM | LC50 (T47D): > 100 µM | TGI (T47D; read-out: pTGI (converted)): 4.47 µM | GI50 (OVCAR-5): 1.2 µM | TGI (OVCAR-5; read-out: pTGI (converted)): 2.75 µM | GI50 (TK-10): 2.14 µM | TGI (TK-10; read-out: pTGI (converted)): 3.98 µM | LC50 (PC-3): > 100 µM | TGI (PC-3; read-out: pTGI (converted)): > 100 µM | GI50 (COLO 205): 1.1 µM | LC50 (COLO 205): > 100 µM | TGI (COLO 205; read-out: pTGI (converted)): 4.79 µM | GI50 [3]: 1.74 µM | TGI ([3]; read-out: pTGI (converted)): 4.07 µM | GI50 (OVCAR-8): 0.324 µM | LC50 (OVCAR-8): > 100 µM | TGI (OVCAR-8; read-out: pTGI (converted)): 2.82 µM | GI50 (UACC-62): 1.91 µM | LC50 (concentration killing 50% of cells) (UACC-62): 6.61 µM | TGI (UACC-62; read-out: pTGI (converted)): 3.55 µM | GI50 (HOP-62): 2.29 µM | LC50 (HOP-62): > 100 µM | TGI (HOP-62; read-out: pTGI (converted)): 5.25 µM | GI50 (HOP-92): 1.86 µM | CC50 (HOP-92; [4]): > 100 µM | GI50 (SK-OV-3): 3.47 µM | LC50 (SK-OV-3): 66.1 µM | TGI (SK-OV-3; read-out: pTGI (converted)): 15.5 µM | GI50 (SF-268): 1.78 µM | LC50 (SF-268): 7.76 µM | TGI (SF-268; read-out: pTGI (converted)): 3.72 µM | GI50 (SF-539): 0.661 µM | LC50 (SF-539): 5.75 µM | TGI (SF-539; read-out: pTGI (converted)): 2.19 µM | CC50 (RPMI-8226): > 100 µM

From ChEMBL document CHEMBL2346608, “New annelated thieno[2,3-e][1,2,3]triazolo[1,5-a]pyrimidines, with potent anticancer activity, designed through VLAK protocol” (2013)
